Assay [1] relates to HEK293. As to the kind of experiment: Inhibition of human HSP70 expressed in HEK293 cells assessed as inhibition of refolding of heat denatured luciferase at 10 uM incubated for 1 hr followed by heat treatment measured after 2 hrs by Western blotting analysis. Type of assay: cell-based. A digest of the protocol:
(§1)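 HEK293 cells cotransfected with C-terminal HA-luciferase plus N-terminal Flag-human Hsp70 or control vector. Two days later: cycloheximide 50 μg/mL, compound at 10 μM added just before 1 h at 45 °C, then recovery at 37 °C up to 2 h. Triton X-100 lysates cleared at 20000g; luciferase activity normalized to protein, expressed as % of pre-heat-shock activity; soluble proteins immunoblotted.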

Assay [2] has as its system HEK293. Kind of assay: Inhibition of HSP70 in HEK293 cells assessed as inhibition of refolding of heat denatured luciferase at 10 uM incubated for 1 hr followed by heat treatment measured after 2 hrs by Western blotting analysis. As to conditions: Homo sapiens. Type of assay: cell-based. In short, it runs like this: as §1
For assay [3], the system named is MOLM-13. As to the kind of experiment: Inhibition of HSP70 in human MOLM13 cells assessed as STAT5 degradation at 1 to 20 uM by Western blotting analysis. Type of assay: cell-based. A digest of the protocol:
(§2)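 Cells (SKBr3, MDA-MB-468, MiaPaCa-2 in DME/F12; MOLM-13 in RPMI; 10% FBS) grown to 60–70% confluence, then given inhibitor or DMSO. Lysis in 50 mM Tris pH 7.4, 150 mM NaCl, 1% NP-40. Protein measured by BCA, and client proteins or cleaved PARP detected by immunoblotting with peroxidase-conjugated secondary antibody.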
A general note: Immunoblotting shows a protein as a band on a membrane.

Assay [4] concerns the target Receptor-type tyrosine-protein kinase FLT3 (Homo sapiens) (UniProt P36888). Kind of assay: Inhibition of HSP70 in human MOLM13 cells assessed as mutant FLT3 degradation at 1 to 20 uM by Western blotting analysis. Type of assay: cell-based. As to conditions: MOLM-13. A digest of the protocol:
as §2

Assay [5] deals with MIA PaCa-2. As to the kind of experiment: Inhibition of HSP70 in human MIAPaCa2 cells assessed as AKT degradation at 1 to 20 uM by Western blotting analysis. Type of assay: cell-based. A digest of the protocol: as §2
Assay [6] deals with MIA PaCa-2. As to the kind of experiment: Inhibition of HSP70 in human MIAPaCa2 cells assessed as STAT-3 degradation at 1 to 20 uM by Western blotting analysis. Type of assay: cell-based. In short, it runs like this:
as §2

For assay [7], the system named is MIA PaCa-2. Kind of assay: Inhibition of HSP70 in human MIAPaCa2 cells assessed as Raf-1 degradation at 1 to 20 uM by Western blotting analysis. Type of assay: cell-based. In short, it runs like this:
as §2

The subject of assay [8] is MDA-MB-468. As to the kind of experiment: Inhibition of HSP70 in human MDA-MB-468 cells assessed as Raf-1 degradation at 0.5 to 25 uM by Western blotting analysis. Type of assay: cell-based. In short, it runs like this: as §2
Assay [9] concerns MDA-MB-468. As to the kind of experiment: Inhibition of HSP70 in human MDA-MB-468 cells assessed as STAT-3 degradation at 0.5 to 25 uM by Western blotting analysis. Type of assay: cell-based. In short, it runs like this:
as §2

Assay [10] concerns the target Heat shock protein HSP 90-beta (Homo sapiens) (UniProt P08238). Kind of assay: Displacement of GM-Cy3B from HSP90 in human SKBR3 cells after 24 hrs by fluorescence polarization assay. The following applies: SK-BR-3. (In fluorescence polarisation assays a small probe gives low polarisation when free and higher when bound to something large.)
Assay [11] is described as follows: Cytotoxicity against human SKBR3 cells after 72 hrs by alamar blue assay. Type of assay: functional, SK-BR-3. In short, it runs like this: (§3)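 Alamar Blue (resazurin) viability assay: attached cells (SKBr3) plated at 8000/well, suspension cells (Kasumi-1) at 20000/well, left 24 h at 37 °C, then drug added in triplicate for 72 h. Alamar Blue 50 μM added, fluorescence read 6 h later (ex 530, em 580 nm). Growth inhibition versus control corrected for time-zero population; IC50 = concentration giving 50% growth inhibition.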
On the technique in general: The colour change of resazurin is a common sign of viable cells or microbes.

The test system of assay [12] is SK-BR-3. Kind of assay: Induction of apoptosis in human SKBR3 cells assessed as c-PARP cleavage by Western blotting analysis. Type of assay: functional. A digest of the protocol:
as §2

Assay [13] deals with SK-BR-3. As to the kind of experiment: Inhibition of HSP70 in human SKBR3 cells assessed as Raf-1 degradation by Western blotting analysis. Type of assay: cell-based. In short, it runs like this:
as §2

In assay [14] the test system is SK-BR-3. As to the kind of experiment: Inhibition of HSP70 in human SKBR3 cells assessed as HER2 degradation by Western blotting analysis. Type of assay: cell-based. In short, it runs like this:
as §2

In assay [15] the test system is MOLM-13. Kind of assay: Induction of apoptosis in human MOLM13 cells assessed as caspase 3/7 activation after 16 hrs by fluorescence assay. Type of assay: functional, cell-based. The following applies: Homo sapiens, MOLM-13, 16 h; read-out: IC50. In short, it runs like this: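 MOLM-13 cells at 30000/well in RPMI, held up to 24 h (37 °C, 5% CO2), then exposed 16 h to compound or DMSO. Buffer with 10 mM HEPES pH 7.5, 2 mM EDTA, 0.1% CHAPS and 25 μM Z-DEVD-R110 substrate added; fluorescence read once signal stabilized. Percent apoptotic increase calculated relative to control cells.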

Assay [16] concerns Kasumi 1. Kind of assay: Cytotoxicity against human Kasumi-1 cells after 72 hrs by alamar blue assay. The following applies: Homo sapiens, Kasumi 1, 72 h; read-out: IC50. Type of assay: functional, cell-based. In short, it runs like this:
as §3

Assay [17] has as its system Heat shock 70 kDa protein (Homo sapiens). Kind of assay: Inhibition of HSP70 in human SKBR3 cells assessed as inhibition of HSP70-HOP-HSP90 complex formation after 24 hrs by Western blotting analysis. As to conditions: SK-BR-3.

Active and inactive are the calls of the source. The calls are words filed in the database; no cut-off is given here.

Heat shock protein HSP 90-beta (Homo sapiens), sequence (P08238 whole entry): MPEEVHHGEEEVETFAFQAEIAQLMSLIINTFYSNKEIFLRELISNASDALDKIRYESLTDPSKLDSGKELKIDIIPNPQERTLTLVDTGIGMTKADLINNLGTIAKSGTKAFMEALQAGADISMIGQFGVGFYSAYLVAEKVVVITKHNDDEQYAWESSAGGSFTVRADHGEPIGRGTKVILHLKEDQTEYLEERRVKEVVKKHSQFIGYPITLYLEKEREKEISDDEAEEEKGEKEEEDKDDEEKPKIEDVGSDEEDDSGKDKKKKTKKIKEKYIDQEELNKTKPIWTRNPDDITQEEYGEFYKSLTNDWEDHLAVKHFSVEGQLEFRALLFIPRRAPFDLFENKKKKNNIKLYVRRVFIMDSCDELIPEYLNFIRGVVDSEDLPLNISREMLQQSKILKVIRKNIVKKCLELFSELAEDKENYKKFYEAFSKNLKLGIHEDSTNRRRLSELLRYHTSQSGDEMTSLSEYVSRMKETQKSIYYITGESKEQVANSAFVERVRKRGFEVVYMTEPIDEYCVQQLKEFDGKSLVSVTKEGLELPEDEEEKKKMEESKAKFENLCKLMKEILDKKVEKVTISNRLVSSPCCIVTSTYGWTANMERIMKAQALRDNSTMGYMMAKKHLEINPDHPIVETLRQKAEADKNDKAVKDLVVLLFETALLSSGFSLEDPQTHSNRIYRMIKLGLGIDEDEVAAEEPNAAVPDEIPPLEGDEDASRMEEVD
Receptor-type tyrosine-protein kinase FLT3 (Homo sapiens), sequence (P36888 whole entry): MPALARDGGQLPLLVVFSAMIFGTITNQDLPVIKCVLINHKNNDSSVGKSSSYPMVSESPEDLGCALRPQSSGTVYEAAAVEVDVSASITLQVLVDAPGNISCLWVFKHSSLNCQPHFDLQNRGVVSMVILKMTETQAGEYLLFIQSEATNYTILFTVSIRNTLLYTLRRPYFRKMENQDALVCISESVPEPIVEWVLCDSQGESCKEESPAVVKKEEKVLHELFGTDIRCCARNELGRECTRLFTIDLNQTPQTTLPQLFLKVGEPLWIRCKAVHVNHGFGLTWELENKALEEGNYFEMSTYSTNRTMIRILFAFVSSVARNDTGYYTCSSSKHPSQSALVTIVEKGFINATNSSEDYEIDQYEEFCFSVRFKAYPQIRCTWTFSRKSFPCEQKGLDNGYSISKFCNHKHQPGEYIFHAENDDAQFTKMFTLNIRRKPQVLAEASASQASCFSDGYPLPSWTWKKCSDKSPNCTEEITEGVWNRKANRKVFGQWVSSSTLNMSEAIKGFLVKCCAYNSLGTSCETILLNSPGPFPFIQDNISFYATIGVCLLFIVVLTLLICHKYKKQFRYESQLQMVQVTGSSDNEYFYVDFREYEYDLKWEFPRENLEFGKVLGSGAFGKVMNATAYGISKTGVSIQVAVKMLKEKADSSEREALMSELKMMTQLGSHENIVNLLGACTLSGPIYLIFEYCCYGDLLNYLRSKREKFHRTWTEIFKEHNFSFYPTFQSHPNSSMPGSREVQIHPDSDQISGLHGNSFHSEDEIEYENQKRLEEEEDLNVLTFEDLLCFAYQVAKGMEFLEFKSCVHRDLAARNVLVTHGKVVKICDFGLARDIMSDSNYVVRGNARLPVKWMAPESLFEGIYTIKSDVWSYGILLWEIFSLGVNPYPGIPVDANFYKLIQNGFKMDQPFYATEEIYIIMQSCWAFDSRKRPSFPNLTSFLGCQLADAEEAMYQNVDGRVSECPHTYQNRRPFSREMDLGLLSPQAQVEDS

As to `CN1CCN(c2ncc(Sc3cccc(NC(=O)CN)c3)c(OCc3ccccc3)n2)CC1`, the inhibition entry in assay [1], in assay [2], in assay [3], in assay [4], in [5] and in assay [6] was “Active” throughout. Also, the inhibition result in assay [7], in assay [8] and in assay [9] was “Active” each time. Moreover, the INH in [10] is over 500 µM; in assay [12], 1.5 µM; in assay [13], 1.2 µM; in assay [14], 1.5 µM. Moreover, the GI in [11] was determined as 2.1 µM. The IC50 (in general, the concentration needed to halve the response being measured) in assay [15] was 1900 nM; in assay [16], 2300 nM. Besides, in assay [17], the inhibition result is “Dose-dependent effect”.
